According to ChEMBL document CHEMBL2177074, “Variation of the net charge, lipophilicity, and side chain flexibility in Dmt(1)-DALDA: Effect on Opioid Activity and Biodistribution” (J Med Chem, 2012):
Active and inactive are the calls of the source. Non-standard residues stand in square brackets, D forms with d. Residues, ends and D or L forms follow the SMILES beside them. Dmt = Cc1cc(O)cc(C)c1C[C@H](N)C(=O)O; dCit = NC(=O)NCCC[C@@H](N)C(=O)O; NMeNle = CCCC[C@H](NC)C(=O)O; Nle = CCCC[C@H](N)C(=O)O

Assays:
Serum = assay: Biodistribution in ICR-CD1 mouse serum at 30000 cpm/uL, iv after 15 mins; format: ADME, organism-based; settings: in vivo, 0.25 h
Summary of the method: (§1)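 After intravenous 125I-peptide, kidneys, liver and other organs collected immediately after brain dissection, weighed and gamma-counted. Serum obtained by centrifugation at 10 000 × g for 15 min. Results expressed as % of injected dose per g tissue, normalized to body weight.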

Brain [1] = assay: Blood brain barrier transport in ICR-CD1 mouse brain assessed as brain efflux rate coefficient at 30000 cpm/uL, iv; format: ADME, organism-based; settings: in vivo
[2] = biological target: Kappa-type opioid receptor (Cavia porcellus, UniProt P41144); assay: Displacement of [3H]U69,593 from kappa opioid receptor in guinea pig ileum membranes after 2 hrs; format: cell membranes, Membrane
Sequence of Kappa-type opioid receptor (P41144 whole entry): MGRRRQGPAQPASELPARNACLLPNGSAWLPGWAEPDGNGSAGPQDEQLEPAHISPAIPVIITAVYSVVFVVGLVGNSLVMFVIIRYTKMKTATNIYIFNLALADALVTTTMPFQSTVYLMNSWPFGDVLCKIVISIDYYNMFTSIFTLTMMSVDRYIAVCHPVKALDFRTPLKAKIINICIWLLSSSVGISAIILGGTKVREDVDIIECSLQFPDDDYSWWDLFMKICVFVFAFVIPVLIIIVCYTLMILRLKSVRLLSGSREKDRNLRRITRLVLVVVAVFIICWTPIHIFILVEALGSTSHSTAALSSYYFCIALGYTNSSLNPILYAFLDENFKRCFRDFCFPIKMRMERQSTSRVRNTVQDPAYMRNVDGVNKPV

Brain [3] = assay: Blood brain barrier transport in ICR-CD1 mouse brain assessed as unidirectional initial influx rate at 30000 cpm/uL, iv; format: ADME, organism-based; settings: in vivo
[4] = biological target: Delta-type opioid receptor (Mus musculus, UniProt P32300); assay: (§2) Agonist activity at delta opioid receptor in mouse vas deferens; format: functional, tissue-based
Sequence of Delta-type opioid receptor (Mus musculus, UniProt P32300) (P32300 whole entry): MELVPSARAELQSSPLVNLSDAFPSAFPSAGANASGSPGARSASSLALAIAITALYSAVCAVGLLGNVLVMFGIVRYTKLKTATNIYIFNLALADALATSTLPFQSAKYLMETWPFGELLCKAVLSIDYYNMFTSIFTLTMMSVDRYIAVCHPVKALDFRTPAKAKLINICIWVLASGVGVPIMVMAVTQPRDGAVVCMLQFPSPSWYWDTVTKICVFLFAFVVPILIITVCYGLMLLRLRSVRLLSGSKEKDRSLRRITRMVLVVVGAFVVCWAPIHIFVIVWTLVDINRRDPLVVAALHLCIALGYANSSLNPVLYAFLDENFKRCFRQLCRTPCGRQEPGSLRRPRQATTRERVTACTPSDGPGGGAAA
Summary of the method: (§3)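 Isolated tissue bioassays: mouse vas deferens and guinea pig ileum preparations. A [Leu5]enkephalin dose-response curve was run as standard on each preparation, and test IC50 values were normalized against it.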

[5] = Metabolic stability in mouse plasma assessed as compound recovery after 2 hrs; format: ADME, cell-free; settings: read-out: Stability
Summary of the method: (§4)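 100 µg unlabelled peptide in Krebs-Henseleit buffer pH 7.4 incubated at 37 °C with shaking, in 250 µl mouse plasma or brain homogenate (150 µg protein). Aliquots quenched with TFA, heated 5 min at 95 °C, then centrifuged. Supernatants analysed by UPLC or HPLC (210 nm); recovery measured after 2 h.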

[6] = biological target: Delta-type opioid receptor (Rattus norvegicus, UniProt P33533); assay: Displacement of [3H]DSLET from delta opioid receptor in rat brain membranes after 2 hrs; format: cell membranes
Sequence of Delta-type opioid receptor (Rattus norvegicus, UniProt P33533) (P33533 whole entry): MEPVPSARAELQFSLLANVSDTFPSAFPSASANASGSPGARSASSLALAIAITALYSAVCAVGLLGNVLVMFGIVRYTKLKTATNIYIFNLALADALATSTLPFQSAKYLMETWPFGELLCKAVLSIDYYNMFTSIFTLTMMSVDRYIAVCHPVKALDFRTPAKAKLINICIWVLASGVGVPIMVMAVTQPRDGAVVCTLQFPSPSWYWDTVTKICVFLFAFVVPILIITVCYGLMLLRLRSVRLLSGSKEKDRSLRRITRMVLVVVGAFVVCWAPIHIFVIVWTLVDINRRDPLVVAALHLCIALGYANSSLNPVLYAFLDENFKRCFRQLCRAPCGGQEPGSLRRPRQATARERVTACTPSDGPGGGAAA

Mu-type opioid receptor [7] = biological target: Mu-type opioid receptor (Cavia porcellus, UniProt P97266); assay: (§5) Agonist activity at mu opioid receptor in guinea pig ileum; format: functional, tissue-based; summary of the method: as §3
Sequence of Mu-type opioid receptor (Cavia porcellus, UniProt P97266) (P97266 whole entry): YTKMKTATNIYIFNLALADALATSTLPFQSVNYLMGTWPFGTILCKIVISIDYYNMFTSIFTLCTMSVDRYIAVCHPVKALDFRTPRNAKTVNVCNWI

Liver = assay: Biodistribution in ICR-CD1 mouse liver at 30000 cpm/uL, iv; format: ADME, organism-based; settings: in vivo; summary of the method: as §1
[8] = Metabolic stability in mouse brain assessed as compound recovery after 2 hrs; format: ADME, tissue-based; settings: read-out: Stability; summary of the method: as §4
Mu-type opioid receptor [9] = biological target: Mu-type opioid receptor (Rattus norvegicus, UniProt P33535); assay: Displacement of [3H]DAMGO from mu opioid receptor in rat brain membranes after 2 hrs; format: cell membranes
Sequence of Mu-type opioid receptor (Rattus norvegicus, UniProt P33535) (P33535 whole entry): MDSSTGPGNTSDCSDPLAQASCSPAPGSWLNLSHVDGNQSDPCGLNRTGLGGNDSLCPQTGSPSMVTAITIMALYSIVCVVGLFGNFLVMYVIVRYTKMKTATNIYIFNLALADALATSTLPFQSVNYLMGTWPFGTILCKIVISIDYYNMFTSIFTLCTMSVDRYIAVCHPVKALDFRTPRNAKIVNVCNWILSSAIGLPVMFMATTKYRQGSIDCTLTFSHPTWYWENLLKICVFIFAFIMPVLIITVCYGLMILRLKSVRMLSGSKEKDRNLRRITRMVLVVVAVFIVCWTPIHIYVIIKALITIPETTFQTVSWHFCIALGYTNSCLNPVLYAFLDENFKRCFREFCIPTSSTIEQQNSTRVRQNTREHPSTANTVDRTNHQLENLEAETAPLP

Kidney = assay: Biodistribution in ICR-CD1 mouse kidney at 30000 cpm/uL, iv; format: ADME, organism-based; settings: in vivo; summary of the method: as §1
Mus musculus [10] = assay: Antinociceptive activity in CD1 mouse assessed as thermal-stimulus induced tail flick latency at 1 umol/kg, ip after 60 mins; format: functional, organism-based
Mus musculus [11] = assay: Antinociceptive activity in CD1 mouse assessed as AUC of thermal-stimulus induced tail flick latency assessed per min at 1 umol/kg, ip up to 120 mins; format: functional
Mus musculus [12] = assay: Antinociceptive activity in sc dosed CD1 mouse assessed as thermal-stimulus induced tail flick latency after 1 hr; format: functional
Summary of the method: (§6)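 Male CD-1 mice (25–35 g) dosed s.c. at 10 µl/g. Radiant-heat tail-flick latency measured with a 10 s cut-off and expressed as %MPE. At least three doses, 5–6 mice per dose.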

Mus musculus [13] = assay: Antinociceptive activity in sc dosed CD1 mouse assessed as thermal-stimulus induced tail flick latency after 1 hr relative to morphine; format: functional; summary of the method: as §6
Mus musculus [14] = assay: Antinociceptive activity in CD1 mouse assessed as thermal-stimulus induced tail flick latency at 1 umol/kg, ip up to 120 mins; format: functional, organism-based
Mus musculus [15] = assay: Antinociceptive activity in CD1 mouse assessed as thermal-stimulus induced tail flick latency at 1 umol/kg, ip after 45 mins; format: functional, organism-based
Mus musculus [16] = assay: Antinociceptive activity in sc dosed CD1 mouse assessed as thermal-stimulus induced tail flick latency after 2 to 3 hrs; format: functional, organism-based; summary of the method: as §6
Mus musculus [17] = assay: Antinociceptive activity in sc dosed CD1 mouse assessed as thermal-stimulus induced tail flick latency after 2 hrs; format: functional; summary of the method: as §6
Mus musculus [18] = assay: Antinociceptive activity in sc dosed CD1 mouse assessed as thermal-stimulus induced tail flick latency after 6 to 7 hrs; format: functional, organism-based; summary of the method: as §6
[19] = Half life in sheep blood; format: ADME, cell-free, Ovis aries, Plasma
Mus musculus [20] = assay: Antinociceptive activity in CD1 mouse assessed as thermal-stimulus induced tail flick latency at 1 umol/kg, ip after 45 to 60 mins; format: functional, organism-based
[21] = biological target: Mu-type opioid receptor (Cavia porcellus) (UniProt P97266); assay: as §5; format: functional, tissue-based; summary of the method: as §3
Sequence of Mu-type opioid receptor (Cavia porcellus) (P97266 whole entry): as the sequence (P97266 whole entry) above

[22] = biological target: Delta-type opioid receptor (Mus musculus) (UniProt P32300); assay: as §2; format: functional, tissue-based; summary of the method: as §3
Sequence of Delta-type opioid receptor (Mus musculus) (P32300 whole entry): as the sequence (P32300 whole entry) above

Mus musculus [23] = assay: Antinociceptive activity in sc dosed CD1 mouse assessed as thermal-stimulus induced tail flick latency; format: functional; summary of the method: as §6
Mus musculus [24] = assay: Antinociceptive activity in sc dosed CD1 mouse assessed as thermal-stimulus induced tail flick latency after 30 mins; settings: 0.5 h

Row | Structure (SMILES) | Drug uptake (Serum) | Activity (Brain [1]) | Ki [2] | Kin (Brain [3]) | IC50 [4] | remaining at 2 h [5] | Ki [6] | IC50 (Mu-type opioid receptor [7]) | remaining at 2 h [8] | Ki (Mu-type opioid receptor [9]) | Activity (Mus musculus [11]) | Activity (Mus musculus [14]) | also measured
1 | CCCC[C@H](NC(=O)[C@H](Cc1ccccc1)NC(=O)[C@@H](CCCN=C(N)N)NC(=O)[C@@H](N)Cc1c(C)cc(O)cc1C)C(N)=O (H-[Dmt][dR]F[Nle]-NH2) | Active | -0.039 min⁻¹ | 16.2 nM | 8.48 µL/g/min | 6.2 nM | 90.2% | 15.2 nM | 2.2 nM | 104% | 0.23 nM | – | – | Drug uptake (Liver): Active
2 | Cc1cc(O)cc(C)c1C[C@H](N)C(=O)N[C@H](CCCNC(N)=O)C(=O)N[C@@H](Cc1ccccc1)C(=O)N[C@@H](CCCCN)C(N)=O | Active | 0.027 min⁻¹ | 20.9 nM | 14.91 µL/g/min | 1.4 nM | 98.3% | 50 nM | 0.31 nM | 96.2% | 0.57 nM | 521 %.min | Active | Drug uptake (Kidney): Active; Activity (Mus musculus [10]): Active; ED50 (Mus musculus [12]): 0.23 µmol/kg; Ratio (Mus musculus [13]): 29; Activity (Mus musculus [15]): Active; Drug uptake (Liver): Active; Activity (Mus musculus [16]): Active
3 | Cc1cc(O)cc(C)c1C[C@H](N)C(=O)N[C@H](CCCNC(=N)N)C(=O)N[C@@H](Cc1ccccc1)C(=O)N[C@@H](CCCCN)C(N)=O | Active | 0.058 min⁻¹ | – | 9.44 µL/g/min | – | 94.7% | – | – | 103% | – | 750 %.min | Active | ED50 (Mus musculus [17]): 0.15 µmol/kg; Drug uptake (Kidney): Active; Activity (Mus musculus [18]): Dose-dependent effect; Activity (Mus musculus [10]): Active; half-life [19]: 1.8 h
4 | Cc1cc(O)cc(C)c1C[C@H](N)C(=O)N[C@H](CCCNC(N)=O)C(=O)N[C@@H](Cc1ccccc1)C(=O)N(C)[C@@H](CCCCN)C(N)=O | Active | 0.01 min⁻¹ | 11.5 nM | 11.35 µL/g/min | 4.4 nM | 104% | 39.2 nM | 1.01 nM | 95% | 0.94 nM | 1412 %.min | Active | Activity (Mus musculus [20]): Active; ED50 (Mus musculus [12]): 0.16 µmol/kg; Ratio (Mus musculus [13]): 41; Activity (Mus musculus [16]): Active
5 | C[C@@H](NC(=O)[C@@H](N)Cc1ccc(O)cc1)C(=O)N[C@@H](Cc1ccccc1)C(=O)NCC(=O)N[C@@H](Cc1ccc(O)cc1)C(=O)N1CCC[C@H]1C(=O)N[C@@H](CO)C(N)=O [DERMORPHIN] | – | – | – | – | – | – | – | – | – | – | 46 %.min | – | –
6 | CCCC[C@@H](C(N)=O)N1Cc2ccccc2C[C@H](NC(=O)[C@@H](CCCN=C(N)N)NC(=O)[C@@H](N)Cc2c(C)cc(O)cc2C)C1=O | – | – | 1.12 nM | – | 3.1 nM | – | 7.46 nM | 1.45 nM | – | 0.43 nM | – | – | –
7 | Cc1cc(O)cc(C)c1C[C@H](N)C(=O)N[C@H](CCCNC(=N)N)C(=O)N[C@H]1Cc2ccccc2CN(CC(N)=O)C1=O | – | – | – | – | – | – | – | – | – | – | 253 %.min | Active | Activity (Mus musculus [18]): Dose-dependent effect; ED50 (Mus musculus [12]): 0.47 µmol/kg; Ratio (Mus musculus [13]): 14
8 | Cc1cc(O)cc(C)c1C[C@H](N)C(=O)N[C@H](CCCNC(N)=O)C(=O)N[C@H]1Cc2ccccc2CN([C@@H](CCCCN)C(N)=O)C1=O | – | – | – | – | 1000 nM | – | 56.9 nM | 49 nM | – | 2.62 nM | – | – | –
9 | Cc1cc(O)cc(C)c1C[C@H](N)C(=O)N[C@H](CCCNC(=N)N)C(=O)N[C@@H](Cc1ccccc1)C(=O)N(C)[C@@H](CCCCN)C(N)=O | Active | 0.028 min⁻¹ | 56.1 nM | 18.11 µL/g/min | 7 nM | 112% | 309 nM | 8.3 nM | 94% | 0.26 nM | – | Active | ED50 (Mus musculus [17]): 0.13 µmol/kg; Activity (Mus musculus [18]): Dose-dependent effect; Activity (Mus musculus [20]): Active
10 | Cc1cc(O)cc(C)c1C[C@H](N)C(=O)N[C@H](CCCN=C(N)N)C(=O)N[C@H]1Cc2ccccc2CN(CC(N)=O)C1=O | Active | 0.096 min⁻¹ | – | 14.89 µL/g/min | – | 107% | – | – | 99.6% | – | – | – | Drug uptake (Kidney): Active
11 | CCCC[C@@H](C(N)=O)N1Cc2ccccc2C[C@H](NC(=O)[C@@H](CCCNC(N)=O)NC(=O)[C@@H](N)Cc2c(C)cc(O)cc2C)C1=O | – | – | 11.1 nM | – | 1.16 nM | – | 3.18 nM | – | – | 0.93 nM | – | – | IC35 [21]: 0.78 nM
12 | CCCC[C@@H](C(N)=O)N(C)C(=O)[C@H](Cc1ccccc1)NC(=O)[C@@H](CCCNC(N)=O)NC(=O)[C@@H](N)Cc1c(C)cc(O)cc1C (H-[Dmt][dCit]F[NMeNle]-NH2) | – | – | > 10 nM | – | 1.5 nM | – | 5.03 nM | 0.65 nM | – | 2.92 nM | – | – | –
13 | CCCC[C@H](NC(=O)[C@H](Cc1ccccc1)NC(=O)[C@@H](CCCNC(N)=O)NC(=O)[C@@H](N)Cc1c(C)cc(O)cc1C)C(N)=O (H-[Dmt][dCit]F[Nle]-NH2) | – | – | 98.5 nM | – | 4.7 nM | – | 3.98 nM | 0.89 nM | – | 0.79 nM | – | – | –
14 | CCCC[C@@H](C(N)=O)N(C)C(=O)[C@H](Cc1ccccc1)NC(=O)[C@@H](CCCN=C(N)N)NC(=O)[C@@H](N)Cc1c(C)cc(O)cc1C | – | – | 14.4 nM | – | 1.5 nM | – | 16 nM | 4.35 nM | – | 0.26 nM | – | – | –
15 | Cc1cc(O)cc(C)c1C[C@H](N)C(=O)N[C@H](CCCNC(=N)N)C(=O)N[C@H]1Cc2ccccc2CN([C@@H](CCCCN)C(N)=O)C1=O | – | – | – | – | – | – | 38.6 nM | 76 nM | – | 0.61 nM | – | – | IC25 [22]: 64 nM
16 | CCCC[C@H](NC(=O)[C@H](Cc1ccccc1)NC(=O)[C@@H](CCCNC(=N)N)NC(=O)[C@@H](N)Cc1c(C)cc(O)cc1C)C(N)=O (H-[Dmt][dR]F[Nle]-NH2) | – | – | – | – | – | – | – | – | – | – | 65 %.min | Active | Activity (Mus musculus [10]): Active; ED50 (Mus musculus [23]): > 6 µmol/kg
17 | CN1CC[C@]23c4c5ccc(O)c4O[C@H]2[C@@H](O)C=C[C@H]3[C@H]1C5 [MORPHINE] | – | – | – | – | – | – | – | – | – | – | 66 %.min | – | ED50 (Mus musculus [24]): 6.6 µmol/kg
